Test results as given in the EternaBench riboswitch data.

System: MS2 coat protein
Assay: apparent Kd, MS2 coat protein; higher = weaker binding; RNA-MaP array; FMN 200 µM where present
How it was run: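 Designs on Illumina sequencing-chip clusters, transcribed by stalled E. coli RNA polymerase, were exposed to SNAP-549-labelled MS2 coat protein in doubling steps from 0.7 or 1.5 nM up to 3 µM, without and then with constant ligand. The buffer held 100 mM Tris-HCl pH 7.5, 80 mM KCl, 4 mM MgCl2, BSA, DTT, yeast tRNA and Tween-20. Apparent Kd values are medians of filtered per-cluster binding-curve fits to green signal normalised to red-channel RNA signal and control-cluster median Fmax.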

[1] = designed as: OFF switch for flavin mononucleotide, no ligand
[2] = ligand present: flavin mononucleotide, designed as: OFF switch for flavin mononucleotide
[3] = designed as: ON switch for flavin mononucleotide, no ligand
[4] = ligand present: flavin mononucleotide, designed as: ON switch for flavin mononucleotide

| Sequence | apparent Kd [1] | apparent Kd [2] | apparent Kd [3] | apparent Kd [4] |
| --- | --- | --- | --- | --- |
| GGUGGACAUGAGGAUCACCCAUGUGAGGAUAUCGGCCGGUGCGUGGUGGCUGGCGUCUCGAGAAGGCACAUAGU | 92.1 nM | 166 nM | – | – |
| GAGUGACAUGAGGAUCACCCAUGUGAGGAUAUCGGACGGACCAAAUUAACAAUUUUUGCGAGAAGGCACAUCGG | 59.5 nM | 72.4 nM | – | – |
| GACCUAUAGGUAGGAUAUCAUUGCGAUUAGCUAUGAGAAGGACCACAUGAGGAUCACCCAUGUCCUCUAAUUAGCCAUUUGGUC | 380 nM | 1040 nM | – | – |
| AAACAAACAACGCAGGAUAUGCAAAAACCCACAUGAGGAUCACCCAUGUCCCAACAACAAACAAAGCAGAAGGGCGAACAAACAAA | – | – | 105 nM | 55.4 nM |
| AAACGCCAACAUGAGGAUCACCCAUGUUCUAGUUUAGGGUCGCAGGAUAUGACUUCGAAGCUUAGUCAGAAGGGUGAGUCCACA | – | – | 13.7 nM | 11.2 nM |
| GUGGCUCCCACAGGAUAUCCACAUGAGGAUCACCCAUGUCUAAUUAACAAAGGAGAAGGGUGGGACAAUUCUGGUGACUGAGAA | – | – | 30.1 nM | 4.89 nM |
| UUACCUCAUGAGAAGGACAUGAGGAUCACCCAUGUAGGAUAUCGUGGGAGACUGGUAUUGAAUCUUCGGAUUCAAUACCUGUCU | – | – | 454 nM | 27.9 nM |
| GCGCUUAUACAGAAGGCCAGUUACAUGAGGAUCACCCAUGUUAGAUUGUGGAGGAUAUGUGUUUUAUUACAGAUAGUUGAGCGC | – | – | 13.4 nM | 6.84 nM |
| ACAUGAGGAUCACCCAUGUAGAGUGAAGAAGGUAGAUACUUAUGACUCUCCCAUGUACAUAGGACUGAGGAUAUUCUAAUAAUU | – | – | 23.4 nM | 18.9 nM |
| GGUUCGGGAGGAUAUGUGUUUUUGGACAUGAGGAUCACCCAUGUUUUCAUGUUUUUUCCCACAGAAGGUUUGGGCC | 18.6 nM | 22.9 nM | – | – |
| GAAUGUCGGGUAGGAUAUGACGUGCCACGGAGGUCAGAAGGGCCACGACAUGAGGAUCACCCAUGUACUGUAUUCCUUUUUCAA | 22.9 nM | 60.4 nM | – | – |
| UUAAAUCAUGUAGGAUAUGCAUGGCGAAGCUACGCAGAAGGACAUGAGGAUCACCCAUGUUAUAGCUACCCAGAACGGUGGCAA | 75.5 nM | 267 nM | – | – |
| CAGUACUGAGGAUAUACAUGAGGAUCACCCAUGUAUCCUAGCUAGGAAACUAGCAAAAGUAGAAGGCAGUACUG | 16 nM | 156 nM | – | – |
| AGAUUUUUACAUGAGGAUCACCCAUGUUAAUAGGUGUUUGUCAGAAGGCAUUAUGAGAGAAUUAAUGAGGAUAUGAAGUUUCAU | – | – | 40.4 nM | 27.8 nM |
| GUGCUUGUCGGAGGAUAUGGUUACAUGAGGAUCACCCAUGUUAUGCUUGGUUACUUGUUUAGUUUCCAGAAGGUCGAUUAGUUG | 61 nM | 145 nM | – | – |
| UGGUACUAGGGAGGAUAUGGGAAGAUACAUGAGGAUCACCCAUGUUUAAGAAUGCCGAGAGCCAACUAGAAGGCCCUAGUACCU | – | – | 120 nM | 16.7 nM |
| CUUAUUUUCGAAGGAUAUGGAUACAUGAGGAUCACCCAUGUAUAAAAUGAGAUCUAUUAUAUGAUCCAGAAGGUCGUUGUUUAU | 33.4 nM | 59.2 nM | – | – |
| UCGCUUGAAGGAUAUACGAUUCGUUGUGUUCGUGUCACCUGACAUGAGGAUCACCCAUGUAGAAGGUCACGCAG | 18.6 nM | 24.6 nM | – | – |
| AAUAAACUCACAGGAUAUAGCAGAGGUCACGUGAACUUACAGGCGACGAUGCUAGAAGGGUGACCACAUGAGGAUCACCCAUGU | – | – | 862 nM | 135 nM |
| CCCGGGUUUGUGAGGAUAUUGGGCCCGAAAGGGCCCGAGAAGGCACAUGAGGAUCACCCAUGUAAGGGCCCGGG | 25.8 nM | 26.4 nM | – | – |
| AACGGAAUGUAGAAGGGUGACAUGAGGAUCACCCAUGUUCACAUGCGUAUUAAAGUAUGUGAUCCACAGGAUAUACUGUCCGUG | – | – | 957 nM | 92.8 nM |
| ACAUGAGAGUUAGGAUAUCUUGUACCUACAUGUGACAUGAGGAUCACCCAUGUGGUAAGUAUGAGGGAGAAGGAACAGAUAUGU | – | – | 43.9 nM | 33.9 nM |
| GUUACAUGAGGAUCACCCAUGUAUGUGUGGGAGUAAGUGUCUUAGGAUAUCUAUGAUUUAAUUGAAGAGAAGGAAGAUUGUUGU | – | – | 116 nM | 122 nM |
| CGCUAGUCAGGAUAUACGAACAUGUCAAAAGACGUGAAGGGACAUGAGGAUCACCCAUGUAGAAGGGACUAGCC | 32.8 nM | 115 nM | – | – |

| Sequence | apparent Kd [1] | apparent Kd [2] | apparent Kd [3] | apparent Kd [4] |
| --- | --- | --- | --- | --- |
| CCUUACACCGAGAAGGGCACGUAUUGAAGAGGGUGCCAGGAACAUCACAUGAGGAUCACCCAUGUGCAGGAUAUCGGCAGGAAC | 9.78 nM | 22.3 nM | – | – |
| CCAUCGUGUGUGAGGAUAUGCUGGUCCUUGGAUCAGCAGAAGGCACAUGAGGAUCACCCAUGUGAAAACGAUGG | 17.9 nM | 56.4 nM | – | – |
| AGAUAAGUCACAGGAUAUUCCUACAUUAAUAUGGAAGAAGGGUGAGCAUGAUUCGAUACAUGAGGAUCACCCAUGUAUCCGCGA | – | – | 78.4 nM | 19.7 nM |
| AAAGAACAUGAGGAUCACCCAUGUGAGGAUAUGCGAAAACCGCUGGCGCACCAGACGGGCAGAAGGCAUAUGGU | 75.6 nM | 92.5 nM | – | – |
| CGUAGGAUCCAGAAGGCAUGAACAUGAGGAUCACCCAUGUCAAUAGACAUGAGGAUAUGGAUCCUACGAAAAGUGCGAAAGCAC | – | – | 31.8 nM | 5.94 nM |
| ACGUGUCGUGUAGGAUAUGACACAGGAAACUGGUCAGAAGGACAUGAGGAUCACCCAUGUAGAGUGUGUUAGGAUGACGUAUGC | 51.9 nM | 199 nM | – | – |
| UGUUGUAUUACAGGAUAUCUAGUAUUUAUAUUUAGAGAAGGGUAUUCACAUGAGGAUCACCCAUGUAUAUACGAGGAAGUUGUG | – | – | 46.3 nM | 49.2 nM |
| GUCUUAUUACAGAAGGUGUUUUACAUGAGGAUCACCCAUGUUUUAAUGUUUAAAUUUGAUAUUUACAAGGAUAUGUACUAAUCU | – | – | 27.7 nM | 19.4 nM |
| GGACGUCAGAUUAACAUGAGGAUCACCCAUGUCUUUUGACAUGAGGAUAUGCAACGUAAUUCGUUGCAGAAGGCAUGGACGUCC | – | – | 1010 nM | 89.8 nM |
| UGACCCUGGAAGAGUGUUUAGACAUGAGGAUCACCCAUGUCUGAGGAUAUGCGGCAUCAAUAACAGCAGAAGGCAGACUUGGGU | 239 nM | 32.7 nM | – | – |
| GCUAGUAUUGCAGGAUAUUGAUAUUAAUUAUGGCAAGAAGGGCAUUACAUGAGGAUCACCCAUGUUUUCCUUAGUCAUACUAGC | 5.33 nM | 5.39 nM | – | – |
| UGAUUUCAUGUAGGAUAUGCUUGGCGUAGCUACGCAGAAGGACAUGAGGAUCACCCAUGUUUUAGCGUCUGAGUAUAGAUUCUU | 35.3 nM | 89.7 nM | – | – |
| UCACGGGACUAAGGAUAUACAUGAACUAUUAUUGUAGAAGGUAGAAUGUUAGCUUAUACACUAAACAUGAGGAUCACCCAUGUA | 36.5 nM | 32.8 nM | – | – |
| GGAUCGCAAGAAGAUCCAAUACGAACAUGAGGAUCACCCAUGUAGGAUAUGCUAGAAGAAGAGUAGCAGAAGGACAUGUGCCUU | 9.79 nM | 42.7 nM | – | – |
| UUAUGGUUCAAGAAGGAUGUAUUUGACUUGUACAUAGGAUAUUGUUAUAUUGUUAAUUAUUGUAACAUGAGGAUCACCCAUGUA | – | – | 7.84 nM | 7.77 nM |
| AUCCUGCGAGGAUAUACAUAGUUUUUUUCGUUUUGACUCGAACAUGAGGAUCACCCAUGUAGAAGGUGCUUCAC | 59.5 nM | 56 nM | – | – |
| UGGUACAUGGGAGGAUAUCCUCAAGAACAUGAGGAUCACCCAUGUAAUUAUAAGCCGAAAGGCAUGGAGAAGGCCCAUGUACCU | – | – | 66.4 nM | 16 nM |
| AUUAAGAAUGAAGGAUAUCUAAGCGUAAACAAAAGAGAAGGUCAAUAGUACAUGAGGAUCACCCAUGUUAGAAUAGAUGGGAUA | 117 nM | 103 nM | – | – |
| GUAUCAUACCAAGGAUAUUUAGGACUUGUAUAGACAUGAGGAUCACCCAUGUGGCGUUAGUCACGGGAGAAGGUGGUAUGAUAC | – | – | 88.4 nM | 17.5 nM |
| UUCAUCAAUGAAGGAUAUCUAUGUCCAACAUGAGGAUCACCCAUGUUGAGGAUCACCUAUGUAAAGGAGAAGGUUAAUAUAACU | – | – | 6.96 nM | 6.42 nM |
| UUUGGUUUGCGAGGAUAUGCUUUUAGUAAGUUAGCAGAAGGCGCGUUACAUAGAACCUCUUGUUACAUGAGGAUCACCCAUGUU | 88.2 nM | 95 nM | – | – |
| UCUACAUAGAUUCAUCAAUACAGUAAGGAUAUGAGAUACAUGAGGAUCACCCAUGUGCAUGUGAAUUAGAAGGUACAAUUAACU | 15.7 nM | 12.8 nM | – | – |
| GUAGCAUACCGAGGAUAUUCAGGGCUUAAAUAAACAUGAGGAUCACCCAUGUGGCGAAAGCCUAGGGAGAAGGCGGAAUGCUAC | – | – | 14.6 nM | 13.4 nM |
